Source: PubChem (several laboratories)
CRFBP-R2 agonist: agonists of human CRF-binding protein/CRF-R2 receptor complex. AID 588473. activation, % at 13.2 µM. actives 0.46% (n = 350,000). HEK293 CRF-R2/CRF-BP, calcium dye fluorescence (FLIPR); percent of saturating CRF peptide response;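 active means activation of at least 50%, plus an integration ratio under a set limit after plate pattern correction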;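 further: plate controls were neutral control wells without compound for no effect and CRF at EC100 for full effect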
TPT1 inh: inhibitors of Candida albicans tRNA 2'-phosphotransferase TPT1. inhibition, % at 5 µM. actives 0.81% (n = 300,000). AID 1962. recombinant caTPT1, FP RNA substrate dephosphorylation;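 active means inhibition above the mean of all tested compounds plus 3 SD, set per screening campaign, cut at about 24% in these data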;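 further: plate controls were DMSO alone for no effect and ferristatin control at 100 nM for full effect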
CRFR2-BP antag: blocks CRF-induced signaling of the CRF-BP/CRF-R2 complex | HEK293 CRF-R2/CRF-BP, CRF-induced calcium fluorescence | AID 588475 | actives 0.59% (n = 350,000) | inhibition, % at 11.8 µM;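 active means inhibition of the ligand-induced calcium signal above about 50% at the single tested concentration, limit read from the data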
CSN inh: inhibitors of human CSN-mediated cullin deneddylation. Q92905. Purified CSN, SCF-Nedd8-OG deneddylation, fluorescence polarization. inhibition, % at 12.5 µM. actives 0.38% (n = 360,000);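 active means pattern-corrected inhibition above about 35%, with an unprinted fluorescence ratio check between 0.5 and 1.5, limit read from the data, passing the limit was not always enough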;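 further: 0% = enzyme with substrate and 100% = substrate without enzyme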
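Assay system: Purified human Csn5 enzyme expressed in HEK293T cells | Amount: Enzyme 0.24 nM | Measured by: Fluorescence polarization readout | Medium: Tris/NaCl/DTT buffer, pH 7.5 | Compound dosing: One concentration, 12.5 µM, 0.25% DMSO | Times: 90 min incubation of compound, enzyme and substrate at room temperature | Control set: no-enzyme wells high, enzyme-with-substrate wells low | Read-out: % inhibition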
Rpn11 inh: Rpn11 (human) deubiquitinase inhibition; human 26S proteasome, Ub4-pepOG fluorescence polarization; 20S core pre-blocked with epoxomicin; calls only at 20 µM; actives 0.59% (n = 360,000);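 active means inhibition at 20 µM, scaled to each plate's controls, above about 33%, limit read from the data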
Target sequence (O00487 whole entry, looked up): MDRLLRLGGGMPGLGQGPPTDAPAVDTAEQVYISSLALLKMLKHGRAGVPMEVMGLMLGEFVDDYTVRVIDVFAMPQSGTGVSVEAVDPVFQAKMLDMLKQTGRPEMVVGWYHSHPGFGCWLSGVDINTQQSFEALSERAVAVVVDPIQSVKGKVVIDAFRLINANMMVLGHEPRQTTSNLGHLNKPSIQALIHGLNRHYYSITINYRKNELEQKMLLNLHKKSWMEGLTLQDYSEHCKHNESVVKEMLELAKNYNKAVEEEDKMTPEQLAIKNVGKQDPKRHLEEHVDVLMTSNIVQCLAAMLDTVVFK
HNF4A DNA FP: change in binding of human HNF4 alpha to DNA; P41235; HNF4a-FITC DNA binding, fluorescence polarization, 1 h; activity change, % at 10 µM; actives 0.3% (n = 360,000); in the data active means activity change above about 30%, passing the limit was not always enough
* hit, by the source's call. An excerpt weighted towards active compounds, which were near 2.3% of everything screened.

Screening CCCN1CCc2c(sc(NC(=O)c3ccc(S(=O)(=O)N4CCN(C(=O)OCC)CC4)cc3)c2C(N)=O)C1 returned CRFBP-R2 agonist 108*, TPT1 inh 156*, CRFR2-BP antag -72, CSN inh 52* and HNF4A DNA FP 92*.
Cc1nc2c(C)cccc2cc1C(=O)N/N=C/c1ccc(O)cc1 was read as CRFBP-R2 agonist -11, TPT1 inh -4, CRFR2-BP antag 71*, CSN inh -14, Rpn11 inh inactive and HNF4A DNA FP 1.
For CN(C)c1ccc(/C=C/c2ccc3ccccc3[n+]2C)cc1 the results were CRFBP-R2 agonist -3, TPT1 inh 5, CRFR2-BP antag -4, CSN inh 9, Rpn11 inh inactive and HNF4A DNA FP 12.
For CN(CC(=O)Nc1ccc(Cl)cc1)C(=O)C1=COCCO1 the results were CRFBP-R2 agonist 0, TPT1 inh -3, CRFR2-BP antag -2, CSN inh 2, Rpn11 inh inactive and HNF4A DNA FP 2.
`COc1cccc(C2CCCN2Cc2nc(-c3sccc3C)oc2C)c1` (stereo not given) gave CRFBP-R2 agonist -1, TPT1 inh 10, CRFR2-BP antag -3, CSN inh 17, Rpn11 inh inactive and HNF4A DNA FP 7.
C[C@H]1CN([C@@H](C)CO)C(=O)CCCn2cc(nn2)CO[C@@H]1CN(C)C(=O)Oc1ccccc1 was read as CSN inh 100*, Rpn11 inh inactive and HNF4A DNA FP 0.
Screening Cc1nn(C)cc1CN(C)C(=O)c1ccc(OC2CCN(Cc3ccccn3)CC2)cc1 returned CRFBP-R2 agonist 2, TPT1 inh -2, CRFR2-BP antag 57*, CSN inh -1, Rpn11 inh inactive and HNF4A DNA FP -3.
`N#C/C(=C/c1ccccc1)C(=O)NCc1ccccc1` gave CRFBP-R2 agonist -2, TPT1 inh -1, CRFR2-BP antag -31, CSN inh 0, Rpn11 inh inactive and HNF4A DNA FP 1.
`C/C(=C\c1ccc(C(=O)O)cc1)c1ccc2c(c1)C(C)(C)CCC2(C)C` gave CRFBP-R2 agonist 0, TPT1 inh -1, CRFR2-BP antag 29, CSN inh 2, Rpn11 inh inactive and HNF4A DNA FP -4.
`O=C1/C(=C\c2ccc(Br)cc2)SC(=S)N1NS(=O)(=O)c1ccccc1` gave CRFBP-R2 agonist 0, TPT1 inh 0, CRFR2-BP antag 58*, CSN inh 11, Rpn11 inh inactive and HNF4A DNA FP 0.
`CC(C)(C)c1ccc(-n2nc(C#N)c(Cl)cc2=O)cc1` gave CRFBP-R2 agonist 51*, CRFR2-BP antag 14, CSN inh 21, Rpn11 inh inactive and HNF4A DNA FP -2.
`Cc1ccc(Cn2ccc(NC(=O)c3cc(-c4ccc5c(c4)OCO5)on3)n2)cc1` gave CRFBP-R2 agonist 0, CRFR2-BP antag -28, CSN inh 112*, Rpn11 inh inactive and HNF4A DNA FP -2.
For COc1ccc(C(=O)Cn2c(NCCCO)nc3ccccc32)cc1OC the results were CRFBP-R2 agonist 0, TPT1 inh 0, CRFR2-BP antag 9, CSN inh -2, Rpn11 inh inactive and HNF4A DNA FP 2.
Screening COc1cc(CC(CC(=O)c2ccc3c(c2)OCO3)C(=O)O)cc(OC)c1OC (stereo not given) returned CRFBP-R2 agonist 0, CRFR2-BP antag 4, CSN inh 2, Rpn11 inh inactive and HNF4A DNA FP 3.
`N#Cc1ccc(N2CCOCC2)c([N+](=O)[O-])c1` gave CRFBP-R2 agonist 0, TPT1 inh -4, CRFR2-BP antag 6, CSN inh -6, Rpn11 inh inactive and HNF4A DNA FP 0.
c1ccc2c(CN3CCOCC3)c3ccccc3c(CN3CCOCC3)c2c1 was read as CRFBP-R2 agonist 0, TPT1 inh -7, CRFR2-BP antag -15, CSN inh -4, Rpn11 inh inactive and HNF4A DNA FP 32*.
`O=C(N/N=C/c1ccc([N+](=O)[O-])o1)c1cc(-c2ccc(-c3ccccc3)cc2)nc2ccccc12` gave CRFBP-R2 agonist -1, TPT1 inh 2, CRFR2-BP antag 0, CSN inh 3, Rpn11 inh inactive and HNF4A DNA FP -5.
CCC1Oc2ccc(C)cc2N(CC(=O)N(Cc2ccncc2)Cc2ccco2)C1=O (stereo not given) was read as CRFBP-R2 agonist -5, TPT1 inh -3, CRFR2-BP antag -13, CSN inh 1, Rpn11 inh inactive and HNF4A DNA FP 0.
Screening Cc1c(NC(=O)C2CCN(S(=O)(=O)c3ccc(Cl)cc3)CC2)c(=O)n(-c2ccccc2)n1C returned CRFBP-R2 agonist 1, TPT1 inh 4, CRFR2-BP antag 5, CSN inh -1, Rpn11 inh inactive and HNF4A DNA FP 6.
`Cc1nnc(SCC(=O)Nc2nnc(-c3ccccc3)o2)s1` gave CRFBP-R2 agonist -2, TPT1 inh 1, CRFR2-BP antag 0, CSN inh -2, Rpn11 inh inactive and HNF4A DNA FP 3.
Screening Cc1ccc(Cn2ccc(NC(=O)c3cc(-c4ccccc4)on3)n2)cc1 returned CRFBP-R2 agonist 1, TPT1 inh 1, CRFR2-BP antag 24, CSN inh 4, Rpn11 inh inactive and HNF4A DNA FP -3.
For O=C(c1csc2ccccc12)N1CCN(c2ccc(Cl)c(Cl)c2)CC1 the results were CRFBP-R2 agonist -1, TPT1 inh 0, CRFR2-BP antag 1, CSN inh 0, Rpn11 inh inactive and HNF4A DNA FP 4.
`CCOc1ccccc1-n1c(C)nc2cc(C(=O)O)ccc21` gave CRFBP-R2 agonist 1, TPT1 inh -2, CRFR2-BP antag 70*, CSN inh -1, Rpn11 inh inactive and HNF4A DNA FP -3.
O=C(CC1OC(=O)c2ccccc21)Nc1ccccc1N1CCOCC1 (stereo not given) was read as CRFBP-R2 agonist 1, TPT1 inh -5, CRFR2-BP antag -11, CSN inh 0, Rpn11 inh inactive and HNF4A DNA FP -1.
For O=C(Cn1ncc2c([nH]c3ccccc32)c1=O)NCC1CCN(Cc2ccccc2F)CC1 the results were CRFBP-R2 agonist 0, TPT1 inh -2, CRFR2-BP antag 70*, CSN inh -1, Rpn11 inh inactive and HNF4A DNA FP 5.
Cc1ccc(S(=O)(=O)N(CC(=O)N=Nc2c(O)[nH]c3ccccc23)c2ccc(C)c(C)c2)cc1 was read as CRFBP-R2 agonist 1, TPT1 inh 6, CRFR2-BP antag 67*, CSN inh -10, Rpn11 inh inactive and HNF4A DNA FP -4.
O=C(NCCOC(=O)C1COc2ccccc2O1)c1cccnc1 (stereo not given) was read as CRFBP-R2 agonist 64*, TPT1 inh -4, CRFR2-BP antag -91, CSN inh 3, Rpn11 inh inactive and HNF4A DNA FP -1.
